Fewer inactive variants are shown than the library holds.

To fix the notation:
B1: tRNA (parent)
chain: CUCUCGGUAGCCAAGUUGGUUUAAGGCGCAAGACUUUAAUUUAUCACUACGAAAUCUUGAGAUCGGGCGUUCGACUCGCCCCCGGGAGAUUUUUUCCUCGAGCAA

In this data set the parent is B1. Briefly: nonsense suppression (GFP-seq) (ratio to wild type); higher = more function; SUP4oc tRNA, yeast GFP reporter sort-seq. In outline:
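Yeast were grown in raffinose/galactose medium with 80 mg/L adenine, each strain bearing a genome-integrated ochre-suppressor tRNA variant from a ~3% random-mutation library, a galactose-driven GFP ochre reporter, and RFP. After sorting into GFP/RFP bins, every bin was sequenced on an Illumina platform at phred ≥30. The GFPSEQ value, a measure of nonsense suppression, is the weighted bin median GFP/RFP relative to the unmutated parent tRNA, using each variant's estimated cell share per bin as the weight. Only variants with ≥100 reads and ≥30 cells were included.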
Consider CUCUCGCUAGCCAAGUUGGUUUAAGGCGGAAGACUUUAAUUUAUCACUACGAAAUCUUGAGAUCGGGCGUUCGACUCGCCCCCGGGAGAUUUUUUCCUCGAGCAA [G7C C29G], for which the nonsense suppression is at most 0.026.

On to CUCUCGAUAGCCAAGUUGGUUUAAGGCGCAAGACGUUAAUUUAUCACUACGAAAUCUUAAGAUCGGGCGUUCGACUCGCCCCCGGGAGAUUUUUUCCUCGAGCAA [G7A U35G G59A], for which the nonsense suppression is at most 0.026.

Regarding CUCUCGGAGGCCAAGUUGGUUUAAGGCGCAAGACUUUAAUUUAUCACUACGAAAUCUUGAGAUCGGGCGUUCGACUCGCCCCCGGGAGAUUUUUUCCUCGAGCAA [U8A A9G], the nonsense suppression was 0.0277.

CUCUCGUUAGCCAAGUUGGUUUAAGGCGCAAACCUUUAAUUUAUCACUACGAAAUCUUGAGAUCGGGCGUUCGACUCGCCCCAGGGAGGUUUUUUCCUCGAGCAA [G7U G32A A33C C83A A89G]: the nonsense suppression was at most 0.026.

As for CUCUCGCUAACCAAGUUGGUUUAAGGCGCAAGACUUUAAUUUAUCACUACGAAAUCUUGAGAUCGGGGGUUCGACUCGCCCCCGGGAGAUUUUUUCCUCGAGCAA [G7C G10A C68G], the nonsense suppression is at most 0.026.

Consider CUCUCGCUAGCCAAGUUGGUUUAAGGCGCAAGACUUUAAUUUAUCACUACGAAACCUUGAGAUCGGGCGUUCGACUCGCCCCCGGGAGAUUUUUUCCUCGAGCAA [G7C U55C], for which the nonsense suppression came to 0.0823.

With CUCUCGUUCGCCAAGCUGGUUUAAGGCGCAAGACUUUAAUUUAUCACUACGAAAUCCUGAGAUCGGGCGUUCGACUCGCCCCCGGGAGAUUUUUUCCUCGAGCAA [G7U A9C U16C U57C], the nonsense suppression is at most 0.026.

CUCUCGUUAGCCAAGUUGGUUUAAGGUGCAAGACAUUAAUUUAUCACUACGAAAUCUUGAGAUCGGGCGUUCGCCUCGCCCCCGGGAGAUUUUUUCCUCGAGCAA [G7U C27U U35A A74C]: the nonsense suppression was at most 0.026.

Take CUCUCGCUAGCCAAGUUGGUUUAAGGCGCAAGACUUUAAUUUAUCACUACGAAAUCUUGUAAUCGGGCGUUCGACUCGCCCGCGGGAGAUUUUUUCCUCGAGCAA [G7C A60U G61A C82G]: the nonsense suppression worked out at 0.0263.

In the case of CUCUCGCUAGCCAAGUUGGUUUAAGGCGCAAGACGUUAAUUUAUCACUACGAAAUCUUGAGAUCGGGCGUUCGACUCGCCCCCGGGAGAUUUUUUCCUCGAGCAA [G7C U35G], the nonsense suppression is at most 0.026.

Consider CUCUCGAUAGCCAAGUUGGUUUAAGGCGCAAGACUUUAAUUUAUCACUACGAAAUCUUGAGAUCGGGCGAUCGACUCGCCCCCGGGAGCUUUUUUCCUCGAGCAA [G7A U70A A89C], for which the nonsense suppression was at most 0.026.

Take CUCUCGUUAGCCAAGUUGGUUUAAGGCGCAAGACUUUAAUUUAUCACUACGAAAUCUUGAGAUCGGGCGUUCGACUCGACCCCGUUAUAUUUUUUCCUCGAGCAA [G7U C79A G85U G86U G88U]: the nonsense suppression is at most 0.026.

Consider CUCUCGUUAGCCAAGUUGGUGUUAGGCGCAAGACUUUAAUUUAUCACUACGAAAUCUUGAGAUCGGGCGUUCGACUCGGCCCCGGGAGAUUUUUUCCUCGAGCAA [G7U U21G A23U C79G], for which the nonsense suppression is at most 0.026.

Regarding CUCUCGCUAGCCAGGUUGGUUAAUGGCGCAAGACUUUAAUUUAUCACUACGAAAUCUUGAGAUCGGGCGUUCGACUCGCCCCCGCGAGAUUUUUUCCUCGAGCAA [G7C A14G U22A A24U G85C], the nonsense suppression was at most 0.026.

As for CUCUCGUUAGCCAAGUUGGUUUAAGGCUCAAGACUUUAAUUUAUCACUACGAAAUCUUGAGAUCGGGCGUGAGACUCGCCCCCGGUAGAUUUUUUCCUCGAGCAA [G7U G28U U71G C72A G86U], the nonsense suppression was at most 0.026.

CUCUCGCUAGCCAAGUUGGUUUAAGGCGCACCACUUUAAUUUAUCACUACGAAAUCUUGAGAUCGGGCGUUCGACUCGCCCCCGGGAGAUUUUUUCCUCGAGCAA [G7C A31C G32C]: the nonsense suppression was at most 0.026.

On to CUCUCGGAAGCCUAGUUGAUUUAAGGCGCAAGACUUUAAUUUAUCACUACGAAAUCUUGAGGUCGGACGUCCGACUCGCCCCCGGGAGAUUUUUUCCUCGAGCAA [U8A A13U G19A A62G G67A U71C], for which the nonsense suppression is at most 0.026.

Take CUCUCGCUAGCCAAGUUGGUGUAAGGCGCAAGACUUUAAUUUAUCACUACGAAAUCUUGAGAUCGGGCGUUCGACUCGCCCCCGGGAGAUUUUUUCCUCGAGCAA [G7C U21G]: the nonsense suppression turned out to be 0.0521.

With CUCUCGUUAGCCAAGUUGGUUUAAGGCGCAAGACUUUAAUUUAUCACUACGAAAUCUUGAGAUCGGGCGUUCGACUCGCCCCCGUGAGAUUUUUUCCUCGAGCAA [G7U G85U], the nonsense suppression was at most 0.026.

Turning to CUCUCGUUAGCCAAGUUGGUAUAAGGCGCAAGACUUUAAUUUAUCACUACGAAAUCUUGAGAUCGGGCGUUCGACUCAACCCCGGGAGAUUUUUUCCUCGAGCAA [G7U U21A G78A C79A], the nonsense suppression is at most 0.026.

Take CUCUCGUUAGUCAAGUUGGUUUAAGGCGCAAGACUUUAAUUUAUCACUACGAAAUGUUGAGAUCGGGCGUUCGACUCGCCCCCGGGAGAUUUUUUCCUCGAGCAA [G7U C11U C56G]: the nonsense suppression was at most 0.026.

As for CUCUCGCUAGCCACGUUGGUUUAAGGCGCAAGACUUUAAUUUAUCACUACGAAAUCUUGAUAUCGGGCGUUCGUCUCGCCCCCGGGGGAUUUUUUCCUCGAGCAA [G7C A14C G61U A74U A87G], the nonsense suppression is at most 0.026.

CUCUCGGAAGCCGAGUUGGUUUAAGGCGCAAGACUUUAAUUUAUCACUACGAAAUCUUGAGAUCGGGCGUUCGACUCGCCCCCGGGAGAUUUUUUCCUCGAGCAA [U8A A13G]: the nonsense suppression is at most 0.026.

On to CUCUCGUUAGCCAAGUUGGUUUAAGGCGCAAGACUUUAAUUUAUCACUACGAAAUUUUGAGAUCGGGCGUUCGACUCGCCCCCGGGAGAUUUUUUCCUCGAGCAA [G7U C56U], for which the nonsense suppression was at most 0.026.

On to CUCUCGAUAGCCAAGUUGGGUUAAGGCGCAAGAUUUUAAUUUAUCACUACGAAAUCCUGAGAUAGGGCGUUCGACUCGUCCCCGGGACAUUUUUUCCUCGAGCAA [G7A U20G C34U U57C C64A C79U G88C], for which the nonsense suppression was at most 0.026.

For CUCUCGUUAGCCAAGUUGGUUUAAGGCGCAAGACUUUAAUUUAUCACUACGAAAUCUUGAGAUCGGGCGUUCGACUCGCCCCCGGGUGAUUUUUUCCUCGAGCAA [G7U A87U], the nonsense suppression is at most 0.026.

For CUCUCGUUAGCCAAGUUGGUUUAAGGCGCAAGACUUUAAUUUAUCACUACGAAAUCUGGAGAUCGGGCGUUCGACUCGCGCCCGGGAGAUUUUUUCCUCGAGCAA [G7U U58G C80G], the nonsense suppression was at most 0.026.

Source of the values: the RNAGym collection of RNA variant scans (doi:10.1101/gad.245936.114).
